Measured values published in ChEMBL document CHEMBL1649115, “Enhanced susceptibility to antifungal oligopeptides in yeast strains overexpressing ABC multidrug efflux pumps” (Antimicrob Agents Chemother, 2008).
Values after ≈ are worked out from the molar mass of the structure shown. Residues, ends and D or L forms follow the SMILES beside them. *: point of attachment. Ethyl(2-NH2) = NCC*

Assays:
Saccharomyces cerevisiae [1] = assay: Drug uptake in Saccharomyces cerevisiae ADCDR1 expressing Candida albicans CDR1 efflux pump at 200 uM pretreated for 10 mins measured after 60 mins by fluorescamine staining; format: ADME, organism-based; conditions: in vivo, 1 h
Saccharomyces cerevisiae [2] = assay: Prodrug stability in wild type Saccharomyces cerevisiae ATCC 9763 assessed as compound cleavage rate measured per mg of protein; format: ADME, organism-based; conditions: in vivo
Saccharomyces cerevisiae [3] = assay: Drug uptake in Saccharomyces cerevisiae ADMDR1 expressing Candida albicans MDR1 efflux pump at 200 uM pretreated for 10 mins measured after 60 mins by fluorescamine staining; format: ADME, organism-based; conditions: in vivo, 1 h
Candida albicans [4] = assay: Prodrug stability in fluconazole sensitive Candida albicans isolate Gu4 assessed as compound cleavage rate measured per mg of protein; format: ADME, organism-based; conditions: in vivo
Procedure, shortened: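 Oligopeptides were incubated with cell extracts of the yeast cells, and their hydrolytic enzymes cleaved them. The amino acids released were quantified by the Cd-ninhydrin method.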

Candida albicans [5] = assay: Prodrug stability in wild type Candida albicans 10261 assessed as compound cleavage rate measured per mg of protein; format: ADME, organism-based; conditions: in vivo
Saccharomyces cerevisiae [6] = assay: Drug uptake in Saccharomyces cerevisiae AD12345678 at 200 uM pretreated for 10 mins measured after 60 mins by fluorescamine staining; format: ADME, organism-based; conditions: in vivo, 1 h
Saccharomyces cerevisiae [7] = assay: Prodrug stability in Saccharomyces cerevisiae ADCDR2 expressing Candida albicans CDR2 efflux pump assessed as compound cleavage rate measured per mg of protein; format: ADME, organism-based; conditions: in vivo
Candida albicans [8] = assay: Prodrug stability in fluconazole sensitive Candida albicans isolate B3 assessed as compound cleavage rate measured per mg of protein; format: ADME, organism-based; conditions: in vivo
Saccharomyces cerevisiae [9] = assay: Prodrug stability in Saccharomyces cerevisiae ADCDR1 expressing Candida albicans CDR1 efflux pump assessed as compound cleavage rate measured per mg of protein; format: ADME, organism-based; conditions: in vivo
Saccharomyces cerevisiae [10] = assay: Drug uptake in Saccharomyces cerevisiae ADCDR2 expressing Candida albicans CDR2 efflux pump at 200 uM pretreated for 10 mins measured after 60 mins by fluorescamine staining; format: ADME, organism-based; conditions: in vivo, 1 h
Saccharomyces cerevisiae [11] = assay: Prodrug stability in Saccharomyces cerevisiae AD12345678 assessed as compound cleavage rate measured per mg of protein; format: ADME, organism-based; conditions: in vivo
Saccharomyces cerevisiae [12] = assay: Prodrug stability in Saccharomyces cerevisiae ADMDR1 expressing Candida albicans MDR1 efflux pump assessed as compound cleavage rate measured per mg of protein; format: ADME, organism-based; conditions: in vivo
Saccharomyces cerevisiae [13] = assay: Antifungal activity against Saccharomyces cerevisiae ADCDR1 expressing Candida albicans CDR1 efflux pump in YNPG-proline medium after 24 hrs by microdilution method; format: functional; conditions: ADCDR1, 24 h
Saccharomyces cerevisiae [14] = assay: Antifungal activity against Saccharomyces cerevisiae AD12345678 in YNPG-proline medium after 24 hrs by microdilution method; format: functional; conditions: AD12345678, 24 h
Saccharomyces cerevisiae [15] = assay: Antifungal activity against Saccharomyces cerevisiae ADMDR1 expressing Candida albicans MDR1 efflux pump in YNPG-proline medium after 24 hrs by microdilution method; format: functional; conditions: ADMDR1, 24 h
Saccharomyces cerevisiae [16] = assay: Antifungal activity against Saccharomyces cerevisiae ADCDR2 expressing Candida albicans CDR2 efflux pump in YNPG-proline medium after 24 hrs by microdilution method; format: functional; conditions: ADCDR2, 24 h
Saccharomyces cerevisiae [17] = assay: Antifungal activity against wild type Saccharomyces cerevisiae ATCC 9763 in YNPG-proline medium after 24 hrs by microdilution method; format: functional; conditions: ATCC 9763, 24 h
Candida albicans [18] = assay: Antifungal activity against wild type Candida albicans 10261 in RPMI-1640 buffered medium after 24 hrs by microdilution method; format: functional
Procedure, shortened: (§1)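 C. albicans cells were grown in 2% glucose, 1% yeast extract, 1% Bacto peptone medium before testing. […] CARE-2 fingerprinting confirmed that each pair is a single strain.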

Saccharomyces cerevisiae [19] = assay: Antifungal activity against Saccharomyces cerevisiae AD12345678 in YNPG medium containing 1 mg/ml […] after 24 hrs by microdilution method; format: functional; conditions: AD12345678, 24 h
Saccharomyces cerevisiae [20] = assay: Antifungal activity against Saccharomyces cerevisiae ADMDR1 expressing Candida albicans MDR1 efflux pump in YNPG medium containing 1 mg/ml […] after 24 hrs by microdilution method; format: functional; conditions: ADMDR1, 24 h
Candida albicans [21] = assay: Antifungal activity against fluconazole resistant Candida albicans isolate B4 overexpressing MDR1 in RPMI-1640 buffered medium after 24 hrs by microdilution method; format: functional; procedure, shortened: as §1
Saccharomyces cerevisiae [22] = assay: Antifungal activity against wild type Saccharomyces cerevisiae ATCC 9763 in YNPG medium containing 1 mg/ml […] after 24 hrs by microdilution method; format: functional; conditions: ATCC 9763, 24 h
Candida albicans [23] = assay: Antifungal activity against fluconazole resistant Candida albicans isolate Gu5 overexpressing CDR1 and CDR2 in RPMI-1640 buffered medium after 24 hrs by microdilution method; format: functional; conditions: isolate Gu5, 24 h
Procedure, shortened: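 C. albicans cells were grown in 2% glucose, 1% yeast extract, 1% Bacto peptone medium before testing. CARE-2 fingerprinting confirmed that each pair is a single strain.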

Candida albicans [24] = assay: Antifungal activity against fluconazole sensitive Candida albicans isolate Gu4 in RPMI-1640 buffered medium after 24 hrs by microdilution method; format: functional; procedure, shortened: as §1
Saccharomyces cerevisiae [25] = assay: Antifungal activity against Saccharomyces cerevisiae ADCDR1 expressing Candida albicans CDR1 efflux pump in YNPG medium containing 1 mg/ml […] after 24 hrs by microdilution method; format: functional; conditions: ADCDR1, 24 h
Candida albicans [26] = assay: Antifungal activity against fluconazole sensitive Candida albicans isolate B3 in RPMI-1640 buffered medium after 24 hrs by microdilution method; format: functional; procedure, shortened: as §1
Saccharomyces cerevisiae [27] = assay: Antifungal activity against Saccharomyces cerevisiae ADCDR2 expressing Candida albicans CDR2 efflux pump in YNPG medium containing 1 mg/ml […] after 24 hrs by microdilution method; format: functional; conditions: ADCDR2, 24 h
[28] = Candida albicans, 10261, 24 h, read-out: MIC
[29] = Candida albicans, isolate B4, 24 h, read-out: MIC
[30] = Candida albicans, isolate Gu4, 24 h, read-out: MIC
[31] = Candida albicans, isolate B3, 24 h, read-out: MIC

| Compound | Drug uptake (Saccharomyces cerevisiae [1]) [nmol/min/mg] | Drug uptake (Saccharomyces cerevisiae [3]) [nmol/min/mg] | Stability (Candida albicans [4]) [nmol/min] | Stability (Candida albicans [5]) [nmol/min] | Drug uptake (Saccharomyces cerevisiae [6]) [nmol/min/mg] | Stability (Candida albicans [8]) [nmol/min] | Drug uptake (Saccharomyces cerevisiae [10]) [nmol/min/mg] | MIC (Saccharomyces cerevisiae [13]) [µg/mL] | MIC (Saccharomyces cerevisiae [14]) [µg/mL] | MIC (Saccharomyces cerevisiae [15]) [µg/mL] | MIC (Saccharomyces cerevisiae [16]) [µg/mL] | MIC (Saccharomyces cerevisiae [17]) [µg/mL] | MIC (Candida albicans [18]; [28]) [µg/mL] | MIC (Candida albicans [21]; [29]) [µg/mL] | MIC (Candida albicans [24]; [30]) [µg/mL] | MIC (Candida albicans [26]; [31]) [µg/mL] | also measured |
| --- | --- | --- | --- | --- | --- | --- | --- | --- | --- | --- | --- | --- | --- | --- | --- | --- | --- |
| CC(C)C[C@H](NC(=O)[C@H](CC(C)C)NC(=O)[C@@H](N)COCCN)C(=O)NCC(=O)O (H-S(Ethyl(2-NH2))LLG-OH) [listing 1 of 2 here] | 0.83 | 0.65 | 20 | 20 | 0.51 | 20 | 0.96 | – | – | – | – | – | – | – | – | – | Stability (Saccharomyces cerevisiae [2]): 14 nmol/min; Stability (Saccharomyces cerevisiae [7]): 14 nmol/min; Stability (Saccharomyces cerevisiae [9]): 14 nmol/min; Stability (Saccharomyces cerevisiae [11]): 14 nmol/min; Stability (Saccharomyces cerevisiae [12]): 14 nmol/min |
| CC(C)C[C@H](NC(=O)[C@H](CC(C)C)NC(=O)[C@@H](N)COCCN)C(=O)NCC(=O)O (H-S(Ethyl(2-NH2))LLG-OH) [listing 2 of 2 here] | – | – | – | – | – | – | – | 16 (≈ 37.1 µM) | 64 (≈ 148 µM) | 64 (≈ 148 µM) | 32 (≈ 74.2 µM) | 64 (≈ 148 µM) | – | – | – | – | – |
| CC(C)C[C@H](NC(=O)[C@H](CC(C)C)NC(=O)[C@H](CC(C)C)NC(=O)[C@@H](N)COCCN)C(=O)NCC(=O)O (H-S(Ethyl(2-NH2))LLLG-OH) [listing 1 of 2 here] | 0.49 | 0.28 | 20 | 20 | 0.31 | 20 | 0.51 | – | – | – | – | – | – | – | – | – | Stability (Saccharomyces cerevisiae [2]): 14 nmol/min; Stability (Saccharomyces cerevisiae [7]): 14 nmol/min; Stability (Saccharomyces cerevisiae [9]): 14 nmol/min; Stability (Saccharomyces cerevisiae [11]): 14 nmol/min; Stability (Saccharomyces cerevisiae [12]): 14 nmol/min |
| CC(C)C[C@H](NC(=O)[C@H](CC(C)C)NC(=O)[C@H](CC(C)C)NC(=O)[C@@H](N)COCCN)C(=O)NCC(=O)O (H-S(Ethyl(2-NH2))LLLG-OH) [listing 2 of 2 here] | – | – | – | – | – | – | – | 128 (≈ 235 µM) | 256 (≈ 470 µM) | 256 (≈ 470 µM) | 128 (≈ 235 µM) | 256 (≈ 470 µM) | – | – | – | – | – |
| [N-]=[N+]=CC(=O)CC[C@H](N)C(=O)O [6-DIAZO-5-OXO-L-NORLEUCINE] | 2.32 | 1.98 | – | – | 2 | – | 2.25 | – | – | – | – | – | 4 (≈ 23.4 µM) | 4 (≈ 23.4 µM) | 4 (≈ 23.4 µM) | 4 (≈ 23.4 µM) | MIC (Saccharomyces cerevisiae [19]): 0.5 µg/mL (≈ 2.92 µM); MIC (Saccharomyces cerevisiae [20]): 0.5 µg/mL (≈ 2.92 µM); MIC (Saccharomyces cerevisiae [22]): 0.5 µg/mL (≈ 2.92 µM); MIC (Candida albicans [23]): 1 µg/mL (≈ 5.84 µM); MIC (Saccharomyces cerevisiae [25]): 0.125 µg/mL (≈ 0.73 µM); MIC (Saccharomyces cerevisiae [27]): 0.25 µg/mL (≈ 1.46 µM) |
| C[C@H](N)C(=O)O [ALANINE] | 4.16 | 3.33 | – | – | 3.51 | – | 4.35 | – | – | – | – | – | – | – | – | – | – |
| OC(Cn1cncn1)(Cn1cncn1)c1ccc(F)cc1F [FLUCONAZOLE] | – | – | – | – | – | – | – | 32 (≈ 104 µM) | 1 (≈ 3.27 µM) | 32 (≈ 104 µM) | 16 (≈ 52.2 µM) | 2 (≈ 6.53 µM) | 4 (≈ 13.1 µM) | 64 (≈ 209 µM) | 8 (≈ 26.1 µM) | 4 (≈ 13.1 µM) | MIC (Candida albicans [18]): 4 µg/mL (≈ 13.1 µM); MIC (Candida albicans [21]): 64 µg/mL (≈ 209 µM); MIC (Candida albicans [24]): 8 µg/mL (≈ 26.1 µM); MIC (Candida albicans [26]): 4 µg/mL (≈ 13.1 µM) |
| C[C@H](NC(=O)[C@H](Cc1cnc[nH]1)NC(=O)[C@H](CO)NC(=O)[C@@H](N)CC(=O)O)C(=O)N[C@@H](CCCCN)C(=O)N[C@@H](CCCNC(=N)N)C(=O)N[C@@H](Cc1cnc[nH]1)C(=O)N[C@@H](Cc1cnc[nH]1)C(=O)NCC(=O)N[C@@H](Cc1ccc(O)cc1)C(=O)N[C@@H](CCCCN)C(=O)N[C@@H](CCCNC(=N)N)C(=O)N[C@@H](CCCCN)C(=O)N[C@@H](Cc1ccccc1)C(=O)N[C@@H](Cc1cnc[nH]1)C(=O)N[C@@H](CCC(=O)O)C(=O)N[C@@H](CCCCN)C(=O)N[C@@H](Cc1cnc[nH]1)C(=O)N[C@@H](Cc1cnc[nH]1)C(=O)N[C@@H](CO)C(=O)N[C@@H](Cc1cnc[nH]1)C(=O)N[C@@H](CCCNC(=N)N)C(=O)NCC(=O)N[C@@H](Cc1ccc(O)cc1)C(=O)O [HISTATIN 5] | – | – | 0.3 | 0.3 | – | 0.3 | – | 128 (≈ 42.2 µM) | 128 (≈ 42.2 µM) | 128 (≈ 42.2 µM) | 128 (≈ 42.2 µM) | 128 (≈ 42.2 µM) | 32 (≈ 10.5 µM) | 32 (≈ 10.5 µM) | 32 (≈ 10.5 µM) | 32 (≈ 10.5 µM) | MIC (Candida albicans [23]): 32 µg/mL (≈ 10.5 µM) |
